This is an account of results in ChEMBL document CHEMBL2396626, “Exploiting drug-resistant enzymes as tools to identify thienopyrimidinone inhibitors of human immunodeficiency virus reverse transcriptase-associated ribonuclease H” (J Med Chem, 2013).

A word on the CC50: it is the concentration giving 50% cytotoxicity. Lower therefore signals harm at low concentration. One may read the pEC50 as the negative decadic logarithm of the EC50, by convention in mol/L. Read a low pEC50 as a high EC50. By pIC50 is commonly meant −log10 of the IC50, conventionally taken in molar units. As a reminder, the ΔTm is the change in melting temperature against a reference sample.

pEC50, pIC50: −log10 of the molar value. Calls of active or inactive are those of the source. No cut-off for these calls is given here.

Series [1] in a line: Selectivity ratio of CC50 for human CEM-SS cells to EC50 for Human immunodeficiency virus 1 RF isolate. Format: ADME, cell-based.
Series [2] deals with Human immunodeficiency virus type 1 reverse transcriptase (Human immunodeficiency virus 1) (UniProt Q72547). As to the kind of experiment: Inhibition of RNase H activity of HIV-1 reverse transcriptase using 18 nucleotide 3'-fluorescein-labeled RNA/18 nucleotide 5'-dabsyl-labeled DNA hybrid as substrate by Yonetani-Theorell plot analysis in presence of beta-thujaplicinol. The method in brief:
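Yonetani-Theorell: RNase H rates at 250 nM RNA/DNA substrate, fixed enzyme, thienopyrimidinone 0–5 μM against β-thujaplicinol 0, 0.125, 0.25, 0.5, 1 μM; hydrolysis started with substrate, monitored 60 min; V0/Vi plotted and fitted to two-inhibitor equation with interaction term.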

Series [3] deals with CEM-SS. Briefly: Cytotoxicity against human CEM-SS cells by XTT assay. It counts as cell-based. In outline: (§1)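 Cytopathic-protection format: HIV-1 RF isolate in human T-cell line CEM-SS, with cell viability read by XTT-based assay.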
A general note: Tetrazolium assays rely on reduction of a dye to a coloured formazan, in cell work by metabolically active cells.

Series [4] has as its system Human immunodeficiency virus 1. As to the kind of experiment: Antiviral activity against Human immunodeficiency virus 1 RF isolate infected in human CEM-SS cells by XTT assay. Format: functional, organism-based. The method in brief:
as §1

In series [5] the target is Human immunodeficiency virus type 1 integrase (Human immunodeficiency virus 1) (UniProt Q7ZJM1). Briefly: Inhibition of HIV-1 integrase using DNA duplex as substrate at 50 uM preincubated for 10 mins prior to substrate addition measured after 1 hr.
The nature of series [6]: Inhibition of RNase H activity of HIV-1 reverse transcriptase p66/p51 T286A mutant using 18 nucleotide 3'-fluorescein-labeled RNA/18 nucleotide 5'-dabsyl-labeled DNA hybrid as substrate after 10 mins by fluorescence spectrometric analysis. Also noted: species or system Human immunodeficiency virus 1.
A short description of series [7]: Inhibition of RNase H activity of HIV-1 reverse transcriptase p66/p51 R284A mutant using 18 nucleotide 3'-fluorescein-labeled RNA/18 nucleotide 5'-dabsyl-labeled DNA hybrid as substrate after 10 mins by fluorescence spectrometric analysis. Set-up: species or system Human immunodeficiency virus 1.
Series [8] can be described thus: Inhibition of RNase H activity of HIV-1 reverse transcriptase p66/p51 C280A mutant using 18 nucleotide 3'-fluorescein-labeled RNA/18 nucleotide 5'-dabsyl-labeled DNA hybrid as substrate after 10 mins by fluorescence spectrometric analysis. Set-up: species or system Human immunodeficiency virus 1.
Series [9] can be described thus: Inhibition of RNase H activity of HIV-1 reverse transcriptase p66/p51 V276A mutant using 18 nucleotide 3'-fluorescein-labeled RNA/18 nucleotide 5'-dabsyl-labeled DNA hybrid as substrate after 10 mins by fluorescence spectrometric analysis. Also noted: species or system Human immunodeficiency virus 1.
Series [10] addresses Human immunodeficiency virus type 1 reverse transcriptase (Human immunodeficiency virus 1, UniProt Q72547). As to the kind of experiment: Inhibition of RNase H activity of wild type HIV-1 reverse transcriptase using 18 nucleotide 3'-fluorescein-labeled RNA/18 nucleotide 5'-dabsyl-labeled DNA hybrid as substrate after 10 mins by fluorescence spectrometric analysis.
Series [11] concerns the target Human immunodeficiency virus type 1 reverse transcriptase (Human immunodeficiency virus 1) (UniProt Q72547). As to the kind of experiment: Binding affinity to HIV-1 reverse transcriptase p66/p51 assessed as decrease in melting temperature at 10 uM by differential scanning fluorimetric analysis in presence of Mg2+. In general terms: In DSF a fluorescence change marks the thermal transition of the protein.

Series [12] has the same target. Briefly: Binding affinity to HIV-1 reverse transcriptase p66/p51-RNA/DNA hybrid complex assessed as decrease in melting temperature at 10 uM by differential scanning fluorimetric analysis in presence of Mg2+.
Series [13] has the same target. As to conditions: 500 uM.

Sequence of Human immunodeficiency virus type 1 integrase (Human immunodeficiency virus 1) (Q7ZJM1 as listed by the source): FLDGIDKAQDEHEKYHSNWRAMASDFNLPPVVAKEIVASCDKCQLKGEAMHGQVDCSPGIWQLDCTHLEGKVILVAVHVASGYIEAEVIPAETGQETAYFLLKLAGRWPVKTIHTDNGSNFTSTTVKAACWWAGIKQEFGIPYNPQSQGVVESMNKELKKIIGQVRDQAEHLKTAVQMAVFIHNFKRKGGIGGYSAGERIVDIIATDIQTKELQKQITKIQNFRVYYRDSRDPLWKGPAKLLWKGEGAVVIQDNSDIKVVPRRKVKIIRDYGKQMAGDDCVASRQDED

Turning to `Cc1sc2nc(-c3ccc(O)c(O)c3)[nH]c(=O)c2c1C`, the “Ratio CC50/EC50” value in [1] came to 2.3. The inhibition entry in [2] was “Active”. Further, the CC50 in series [3] came to 8.9 µM. Further, in series [4], the pEC50 is 5.42. In addition, the inhibition result in [5] is “inactive”. Also, the pIC50 is 6.55 in series [6]; 6.52 in series [7]; 6.49 in [8]; 6.41 in [9]; 6.59 in [10]. For the same compound, the ΔTm in [11] is 0.5 °C; in series [12], 5.8 °C.
Consider `CC(C)c1ccc(O)c(=O)c(O)c1`, for which the results for the ΔTm in series [13] and in series [11] were 2 °C and 0.5 °C, respectively.
Regarding `O=c1[nH]c(-c2ccc(O)c(O)c2)nc2sc3c(c12)CCCCC3`, the “Ratio CC50/EC50” value in series [1] came to 4.3. The inhibition result in [2] was “Active”. This compound also returned a CC50 in [3] of 6.8 µM. For the same compound, the pEC50 in series [4] is 5.80. The inhibition result in series [5] is “inactive”. In addition, the pIC50 in series [6] was 6.44; in [7], 6.26; in [8], 6.59; in series [9] it was 6.43; in series [10], 6.54. Moreover, the thermal shift (ΔTm) in [11] amounted to 0.5 °C; in [12], 5.9 °C.
